Active and inactive are the calls of the source. The rule behind the calls is not given here.
Legend:
[1] = tested on: A549; test: Anticancer activity against human A549 cells assessed as reduction in cell viability at IC50 concentration incubated for 72 hrs by CellTiter-Glo assay; assay type: functional, cell-based
Outline: (§1)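 Three-day CellTiter-Glo viability assay. Cells exposed to compound across a 10-dose range of 0.3 nM to 10 µM for 72 h. IC50 from nonlinear sigmoidal dose-response fit.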

[2] = tested on: BaF3; settings: Mus musculus, dose 10-1000 nM
[3] = tested on: Epidermal growth factor receptor (Homo sapiens), P00533 [UNDEFINED MUTATION]; settings: PC-9, dose 10-1000 nM
[4] = tested on: Epidermal growth factor receptor (Homo sapiens), P00533 [UNDEFINED MUTATION]; settings: PC-9, dose 500.0 nM, time 48.0 hrs
[5] = tested on: Epidermal growth factor receptor (Homo sapiens), P00533 [UNDEFINED MUTATION]; settings: MGH121, dose 500.0 nM, time 48.0 hrs
[6] = tested on: A549; test: Anticancer activity against KRAS-mutated human A549 cells assessed as reduction in cell viability at 1 to 10000 nM incubated for 72 hrs by CellTiter-Glo assay; assay type: functional, cell-based; settings: dose 1-10000 nM
[7] = tested on: BaF3; settings: Mus musculus, dose 10-1000 nM; remark: listed apart in the source
[8] = tested on: BaF3; test: Inhibition of EGFR-C797S/T790M/del19 mutant in mouse BaF3 cells assessed as reduction in EGFR phosphorylation incubated for 6 hrs by Western blotting analysis; assay type: cell-based
[9] = tested on: PC-9; settings: Homo sapiens, dose 75.0 mg/kg, route po, time 15.0 day
[10] = tested on: BaF3; settings: Mus musculus, dose 30-1000 nM, time 6.0 hrs
[11] = tested on: BaF3; settings: Mus musculus, dose 10-1000 nM; remark: listed apart in the source
[12] = tested on: NCI-H460; test: Anticancer activity against human NCI-H460 cells assessed as reduction in cell viability at IC50 concentration incubated for 72 hrs by CellTiter-Glo assay; assay type: functional, cell-based; outline: as §1
[13] = tested on: PC-9; test: Anti-tumor activity against human PC-9 cells expressing EGFR-C797S/T790M/del19 mutant xenografted in Balb-c nu/nu mouse assessed as prolonged survival at 75 mg/kg, po administered for 60 days and measured twice weekly in presence of cetuximab; assay type: functional, organism-based; settings: time 60.0 day
Outline: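 PC9 EGFR-C797S/T790M/del19 xenografts in Balb-c nu/nu mice, randomized at ~200 mm³. […] Tumour volume 0.5×length×width² and body weight measured twice weekly. Survival shown by Kaplan-Meier curve. N = 6. Mann-Whitney U test on tumour volume at day 23.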

[14] = tested on: BaF3; test: Inhibition of EGFR-T790M/del19 mutant in mouse BaF3 cells assessed as inhibition of Akt phosphorylation at 10 to 1000 nM incubated for 6 hrs by Western blotting analysis; assay type: cell-based; settings: dose 10-1000 nM
Outline: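 Ba/F3 cells carrying the stated EGFR mutant were made IL-3-independent after 1 week of 7 µM blasticidin selection. They were grown in low-glucose DMEM with 10% FBS and exposed to inhibitor for 6 h. Cells were washed in cold PBS, lysed in SDS buffer (100 mM Tris, 1% SDS, 10% glycerol) and boiled 5 min. Protein was measured by BCA, run on SDS-PAGE, transferred to PVDF, blocked in 5% BSA or milk/TBS-T, and immunoblotted.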

[15] = tested on: BaF3; test: Inhibition of EGFR-C797S/T790M/L858R mutant expressed in mouse BaF3 cells assessed as inhibition of Akt phosphorylation at 10 to 1000 nM incubated for 6 hrs by Western blotting analysis; assay type: cell-based; settings: dose 10-1000 nM
Outline: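 Ba/F3 cells expressing EGFR-L858R-series mutants treated with inhibitors for 6 h. SDS lysates quantified by BCA, run on SDS-PAGE and blotted to PVDF. Probed for phospho-EGFR (Tyr1068), total EGFR and downstream phospho-proteins.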

[16] = tested on: Epidermal growth factor receptor (Homo sapiens), P00533 [UNDEFINED MUTATION]; settings: MGH121, dose 500.0 nM, time 6-48 hrs, TDE = time-dependent effect
[17] = tested on: Epidermal growth factor receptor (Homo sapiens), P00533 [UNDEFINED MUTATION]; settings: MGH121, dose 10-1000 nM
[18] = tested on: Epidermal growth factor receptor (Homo sapiens), P00533 [UNDEFINED MUTATION]; settings: PC-9, dose 500.0 nM, time 6-48 hrs, TDE = time-dependent effect
[19] = molecular target: Epidermal growth factor receptor (Homo sapiens) (UniProt P00533); settings: dose 0.01-10000 nM, time 10.0 min
[20] = tested on: Epidermal growth factor receptor (Homo sapiens), P00533 [UNDEFINED MUTATION]; settings: PC-9, dose 10-1000 nM; remark: listed apart in the source
[21] = tested on: PC-9; test: Inhibition of EGFR T790M/del19 mutant in human PC-9 cells assessed as reduction in ERK phosphorylation at 10 to 1000 nM by Western blotting analysis; assay type: cell-based; settings: dose 10-1000 nM
[22] = tested on: BaF3; settings: Mus musculus, dose 10-1000 nM, time 6.0 hrs
[23] = tested on: Epidermal growth factor receptor (Homo sapiens), P00533 [UNDEFINED MUTATION]; settings: MGH121, dose 10-1000 nM; remark: listed apart in the source
[24] = tested on: BaF3; settings: Mus musculus, dose 30-1000 nM, time 6.0 hrs; remark: listed apart in the source
[25] = tested on: PC-9; settings: Homo sapiens, dose 75.0 mg/kg, route po, time 60.0 day
[26] = tested on: PC-9; test: Anti-tumor activity against human PC-9 cells expressing EGFR-C797S/T790M/del19 mutant xenografted in Balb-c nu/nu mouse assessed as decreased tumor growth at 75 mg/kg, po administered for 60 days and measured twice weekly in presence of panitumumab; assay type: functional, organism-based; settings: time 60.0 day
Outline: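 PC9 EGFR-C797S/T790M/del19 xenografts in Balb-c nu/nu mice, randomized at ~200 mm³. […] Tumour volume 0.5×length×width² measured twice weekly. Survival by Kaplan-Meier. N = 6. Mann-Whitney U test at days 16 and 23.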

[27] = tested on: Epidermal growth factor receptor (Homo sapiens), P00533 [UNDEFINED MUTATION]; settings: MGH121, dose 500.0 nM, time 48.0 hrs; remark: listed apart in the source

Epidermal growth factor receptor (Homo sapiens), P00533 [UNDEFINED MUTATION], sequence (P00533 whole entry, looked up, stated change not applied): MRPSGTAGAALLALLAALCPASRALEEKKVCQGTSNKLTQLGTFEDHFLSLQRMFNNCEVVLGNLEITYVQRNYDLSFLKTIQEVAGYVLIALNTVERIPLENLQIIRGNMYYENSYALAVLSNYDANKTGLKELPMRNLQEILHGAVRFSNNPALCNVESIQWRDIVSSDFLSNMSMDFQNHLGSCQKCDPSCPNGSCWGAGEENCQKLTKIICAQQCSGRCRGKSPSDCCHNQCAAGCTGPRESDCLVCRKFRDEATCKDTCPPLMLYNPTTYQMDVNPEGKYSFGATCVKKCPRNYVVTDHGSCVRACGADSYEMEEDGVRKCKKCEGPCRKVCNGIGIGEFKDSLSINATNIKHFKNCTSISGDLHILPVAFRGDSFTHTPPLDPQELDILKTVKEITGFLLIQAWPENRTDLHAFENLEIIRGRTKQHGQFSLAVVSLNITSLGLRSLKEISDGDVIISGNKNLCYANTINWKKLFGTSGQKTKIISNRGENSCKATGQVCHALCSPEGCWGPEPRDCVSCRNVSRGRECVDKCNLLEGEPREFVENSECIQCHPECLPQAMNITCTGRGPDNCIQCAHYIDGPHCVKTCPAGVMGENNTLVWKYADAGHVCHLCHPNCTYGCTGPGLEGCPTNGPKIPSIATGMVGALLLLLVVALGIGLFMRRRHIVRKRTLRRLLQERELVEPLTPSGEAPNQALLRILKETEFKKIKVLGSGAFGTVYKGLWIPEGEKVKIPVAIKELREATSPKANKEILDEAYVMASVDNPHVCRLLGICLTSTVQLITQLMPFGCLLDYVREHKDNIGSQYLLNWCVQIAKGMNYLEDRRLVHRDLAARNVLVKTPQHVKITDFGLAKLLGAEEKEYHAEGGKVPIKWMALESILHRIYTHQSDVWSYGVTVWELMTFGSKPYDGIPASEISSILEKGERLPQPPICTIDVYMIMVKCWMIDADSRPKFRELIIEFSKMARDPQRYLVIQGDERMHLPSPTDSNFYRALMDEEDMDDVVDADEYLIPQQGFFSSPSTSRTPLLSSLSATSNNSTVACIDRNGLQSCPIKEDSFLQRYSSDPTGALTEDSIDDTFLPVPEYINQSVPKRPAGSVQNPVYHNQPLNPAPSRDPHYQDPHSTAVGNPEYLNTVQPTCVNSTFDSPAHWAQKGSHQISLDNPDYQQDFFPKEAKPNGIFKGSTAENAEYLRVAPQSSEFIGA
Epidermal growth factor receptor (Homo sapiens), sequence (P00533 whole entry): as the sequence (P00533 whole entry, looked up, stated change not applied) above

With COc1cc(N2CCC(N3CCN(C)CC3)CC2)ccc1Nc1ncc(Cl)c(Nc2ccccc2P(C)(C)=O)n1 [BRIGATINIB] the Activity [1] was “Active”, the inhibition [2] was “Dose-Dependent Effect” and the inhibition [3] was “Active”. For the same compound, the inhibition [4] was “Active”, the inhibition [5] was “inactive” and the Activity [6] was “Active”. For the same compound, the inhibition [7] was “Dose-Dependent Effect”, the inhibition [8] was “Dose-Dependent Effect” and the inhibition [9] was “Active”. The inhibition [10] was “Active”, the inhibition [11] was “Dose-Dependent Effect” and the Activity [12] was “Active”. The Activity [13] was “Active”, the inhibition [14] was “Active” and the inhibition [15] was “Active”. For the same compound, the inhibition [16] was “Tde”, the inhibition [17] was “Active” and the inhibition [18] was “Tde”. For the same compound, the inhibition [19] was “Dose-Dependent Effect”, the inhibition [20] was “Active” and the inhibition [21] was “Active”. The inhibition [22] was “Active”, the inhibition [23] was “Active” and the inhibition [24] was “Active”. The inhibition [25] was “Active”, the Activity [26] was “Active” and the inhibition [27] was “Active”.
